Measured values reported in ChEMBL document CHEMBL3259728, “Design, synthesis and biological evaluation of some novel substituted quinazolines as antitumor agents” (2014).

How the values were obtained:
Format in all cases: functional
[1] = Growth inhibition of human UACC257 cells at 10 uM after 48 hrs by SRB assay; conditions: UACC-257, 48 h, read-out: GI
Summary of the method: (§1)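 NCI-60 primary one-dose screen run at the US NCI, with human tumour lines from nine cancer types. Compound added once at 10^-5 M, followed by 48 h incubation. End point was sulforhodamine B protein staining read spectrophotometrically. Result given as percent growth of treated cells against untreated controls, reported as % growth inhibition.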

[2] = system: K562; assay: Growth inhibition of human K562 cells at 10 uM after 48 hrs by SRB assay; conditions: K562, 48 h, read-out: GI; summary of the method: as §1
[3] = system: MDA-MB-435; assay: Growth inhibition of human MDA-MB-435 cells at 10 uM after 48 hrs by SRB assay; conditions: MDA-MB-435, 48 h, read-out: GI; summary of the method: as §1
[4] = system: HCT-116; assay: Growth inhibition of human HCT116 cells at 10 uM after 48 hrs by SRB assay; conditions: HCT-116, 48 h, read-out: GI; summary of the method: as §1
[5] = Growth inhibition of human OVCAR4 cells at 10 uM after 48 hrs by SRB assay; conditions: OVCAR-4, 48 h, read-out: GI; summary of the method: as §1
[6] = system: MDA-MB-468; assay: Growth inhibition of human MDA-MB-468 cells assessed as cell growth at 10 uM after 48 hrs by SRB assay; conditions: MDA-MB-468, 48 h, read-out: GI; summary of the method: as §1
[7] = system: SNB-75; assay: Growth inhibition of human SNB75 cells at 10 uM after 48 hrs by SRB assay; conditions: SNB-75, 48 h, read-out: GI; summary of the method: as §1
[8] = system: M14; assay: Growth inhibition of human M14 cells at 10 uM after 48 hrs by SRB assay; conditions: M14, 48 h, read-out: GI; summary of the method: as §1
[9] = system: NCI-H460; assay: Growth inhibition of human NCI-H460 cells at 10 uM after 48 hrs by SRB assay; conditions: NCI-H460, 48 h, read-out: GI; summary of the method: as §1
[10] = Growth inhibition of human LOXIMVI cells at 10 uM after 48 hrs by SRB assay; conditions: LOX IMVI, read-out: GI; summary of the method: as §1
[11] = system: Malme-3M; assay: Growth inhibition of human MALME-3M cells at 10 uM after 48 hrs by SRB assay; conditions: read-out: GI; summary of the method: as §1
[12] = system: MCF7; assay: Growth inhibition of human MCF7 cells at 10 uM after 48 hrs by SRB assay; conditions: MCF7, 48 h, read-out: GI; summary of the method: as §1
[13] = Growth inhibition of human OVCAR8 cells at 10 uM after 48 hrs by SRB assay; conditions: OVCAR-8, 48 h, read-out: GI; summary of the method: as §1
[14] = system: DU-145; assay: Growth inhibition of human DU145 cells at 10 uM after 48 hrs by SRB assay; conditions: DU-145, 48 h, read-out: GI; summary of the method: as §1
[15] = system: NCI-H226; assay: Growth inhibition of human NCI-H226 cells at 10 uM after 48 hrs by SRB assay; conditions: NCI-H226, 48 h, read-out: GI; summary of the method: as §1
[16] = system: SNB-19; assay: Growth inhibition of human SNB19 cells at 10 uM after 48 hrs by SRB assay; conditions: SNB-19, 48 h, read-out: GI; summary of the method: as §1
[17] = system: MDA-MB-231; assay: Growth inhibition of human MDA-MB-231 cells at 10 uM after 48 hrs by SRB assay; conditions: MDA-MB-231, 48 h, read-out: GI; summary of the method: as §1
[18] = system: U-251; assay: Growth inhibition of human U251 cells at 10 uM after 48 hrs by SRB assay; conditions: U-251, 48 h, read-out: GI; summary of the method: as §1
[19] = system: A498; assay: Growth inhibition of human A498 cells at 10 uM after 48 hrs by SRB assay; conditions: A498, 48 h, read-out: GI
Summary of the method: (§2)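 NCI primary one-dose screen. A single concentration of 10^-5 M was added to the cell culture, followed by 48 h incubation and an SRB protein-dye endpoint read spectrophotometrically. Results are growth percentage relative to untreated control cells, reported as % growth inhibition.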

[20] = system: SF-268; assay: Growth inhibition of human SF268 cells at 10 uM after 48 hrs by SRB assay; conditions: SF-268, 48 h, read-out: GI; summary of the method: as §1
[21] = system: SW-620; assay: Growth inhibition of human SW620 cells at 10 uM after 48 hrs by SRB assay; conditions: SW-620, 48 h, read-out: GI; summary of the method: as §1
[22] = Growth inhibition of human OVCAR5 cells at 10 uM after 48 hrs by SRB assay; conditions: OVCAR-5, 48 h, read-out: GI; summary of the method: as §1
[23] = system: T47D; assay: Growth inhibition of human T47D cells at 10 uM after 48 hrs by SRB assay; conditions: read-out: GI; summary of the method: as §1
[24] = Growth inhibition of human Hs578T cells at 10 uM after 48 hrs by SRB assay; conditions: Hs-578T, read-out: GI; summary of the method: as §1
[25] = system: KM12; assay: Growth inhibition of human KM12 cells at 10 uM after 48 hrs by SRB assay; conditions: KM12, 48 h, read-out: GI; summary of the method: as §1
[26] = system: HOP-62; assay: Growth inhibition of human HOP62 cells at 10 uM after 48 hrs by SRB assay; conditions: HOP-62, 48 h, read-out: GI; summary of the method: as §1
[27] = system: HT-29; assay: Growth inhibition of human HT-29 cells at 10 uM after 48 hrs by SRB assay; conditions: HT-29, 48 h, read-out: GI; summary of the method: as §1
[28] = system: SN12C; assay: Growth inhibition of human SN12C cells at 10 uM after 48 hrs by SRB assay; conditions: read-out: GI; summary of the method: as §1
[29] = system: IGROV-1; assay: Growth inhibition of human IGROV1 cells at 10 uM after 48 hrs by SRB assay; conditions: IGROV-1, 48 h, read-out: GI; summary of the method: as §1
[30] = Growth inhibition of human BT549 cells at 10 uM after 48 hrs by SRB assay; conditions: BT-549, 48 h, read-out: GI; summary of the method: as §2
[31] = system: SK-MEL-2; assay: Growth inhibition of human SK-MEL-2 cells at 10 uM after 48 hrs by SRB assay; conditions: SK-MEL-2, 48 h, read-out: GI; summary of the method: as §1
[32] = system: CAKI-1; assay: Growth inhibition of human CAKI-1 cells at 10 uM after 48 hrs by SRB assay; conditions: CAKI-1, 48 h, read-out: GI; summary of the method: as §2
[33] = Growth inhibition of human UACC62 cells at 10 uM after 48 hrs by SRB assay; conditions: UACC-62, 48 h, read-out: GI; summary of the method: as §1
[34] = system: SK-OV-3; assay: Growth inhibition of human SKOV3 cells at 10 uM after 48 hrs by SRB assay; conditions: SK-OV-3, 48 h, read-out: GI; summary of the method: as §1
[35] = system: A549; assay: Growth inhibition of human A549 cells at 10 uM after 48 hrs by SRB assay; conditions: A549, 48 h, read-out: GI; summary of the method: as §2
[36] = Growth inhibition of human EKVX cells at 10 uM after 48 hrs by SRB assay; conditions: read-out: GI; summary of the method: as §1
[37] = Growth inhibition of human MOLT4 cells at 10 uM after 48 hrs by SRB assay; conditions: MOLT-4, 48 h, read-out: GI; summary of the method: as §1
[38] = system: SK-MEL-5; assay: Growth inhibition of human SK-MEL-5 cells at 10 uM after 48 hrs by SRB assay; conditions: SK-MEL-5, 48 h, read-out: GI; summary of the method: as §1

Structure (SMILES): Cc1ccc(C(=O)Nc2ccc(Cl)cc2C(=O)NCc2ccccc2)cc1
- inhibition of growth at 10 µM [1]: 15%
- inhibition of growth at 10 µM [2]: 70%
- inhibition of growth at 10 µM [3]: 98%
- inhibition of growth at 10 µM [4]: 11%
- inhibition of growth at 10 µM [5]: 21%
- inhibition of growth at 10 µM [6]: 17%
- inhibition of growth at 10 µM [7]: 33%
- inhibition of growth at 10 µM [8]: 26%
- inhibition of growth at 10 µM [9]: < 10%
- inhibition of growth at 10 µM [10]: 21%
- inhibition of growth at 10 µM [11]: 12%
- inhibition of growth at 10 µM [12]: 47%
- inhibition of growth at 10 µM [13]: 13%
- inhibition of growth at 10 µM [14]: < 10%
- inhibition of growth at 10 µM [15]: < 10%
- inhibition of growth at 10 µM [16]: < 10%
- inhibition of growth at 10 µM [17]: < 10%
- inhibition of growth at 10 µM [18]: 19%
- inhibition of growth at 10 µM [19]: 21%
- inhibition of growth at 10 µM [20]: < 10%
- inhibition of growth at 10 µM [21]: 42%
- inhibition of growth at 10 µM [22]: < 10%
- inhibition of growth at 10 µM [23]: < 10%
- inhibition of growth at 10 µM [24]: 21%
- inhibition of growth at 10 µM [25]: 40%
- inhibition of growth at 10 µM [26]: 12%
- inhibition of growth at 10 µM [27]: 77%
- inhibition of growth at 10 µM [28]: < 10%
- inhibition of growth at 10 µM [29]: 16%
- inhibition of growth at 10 µM [30]: < 10%
- inhibition of growth at 10 µM [31]: 49%
- inhibition of growth at 10 µM [32]: 23%
- inhibition of growth at 10 µM [33]: 30%
- inhibition of growth at 10 µM [34]: < 10%
- inhibition of growth at 10 µM [35]: 15%
- inhibition of growth at 10 µM [36]: 20%
- inhibition of growth at 10 µM [37]: 49%
- inhibition of growth at 10 µM [38]: 22%
